Five molecules from ChEMBL document CHEMBL3351374, “Semisynthetic teicoplanin derivatives as new influenza virus binding inhibitors: synthesis and antiviral studies” (Bioorg Med Chem Lett, 2014) can be followed below.

The subject of series [1] is Staphylococcus aureus. The series can be described thus: Antibacterial activity against methicillin-resistant Staphylococcus aureus ATCC 33591 by broth microdilution method. The class given is functional. (In general: Broth dilution looks for growth in wells or tubes with falling amounts of substance.)
Series [2] has as its system Enterococcus faecalis. The series can be described thus: Antibacterial activity against Enterococcus faecalis ATCC 29212 by broth microdilution method. The class given is functional.
For another series, the system named is Bacillus spizizenii. Nature of the series: Antibacterial activity against Bacillus subtilis ATCC 6633 by broth microdilution method. The class given is functional.
For series [3], the system named is Enterococcus faecalis. Nature of the series: Antibacterial activity against vanA gene-positive Enterococcus faecalis 15376 by broth microdilution method. The class given is functional.
In series [4] the test system is Staphylococcus aureus. The series can be described thus: Antibacterial activity against methicillin-sensitive Staphylococcus aureus ATCC 29213 by broth microdilution method. Type of series: functional.
The test system of series [5] is Enterococcus faecalis. The series can be described thus: Antibacterial activity against vanA gene-positive Enterococcus faecalis ATCC 51299 by broth microdilution method. Type of series: functional.
Series [6] has as its system Staphylococcus epidermidis. Nature of the series: Antibacterial activity against biofilm forming Staphylococcus epidermidis ATCC 35984 by broth microdilution method. Type of series: functional.
Series [7] concerns Staphylococcus epidermidis. The series can be described thus: Antibacterial activity against biofilm forming Staphylococcus epidermidis harboring mecA gene by broth microdilution method. The class given is functional.
In series [8] the test system is Influenza A virus. The series can be described thus: Antiviral activity against Influenza A virus (A/PR/8/34(H1N1)) infected in MDCK cells assessed as reduction in host cell viability after 72 hrs by MTS assay. As to conditions: A/Puerto Rico/8/1934(H1N1). Type of series: functional, organism-based. For orientation: Tetrazolium assays rely on reduction of a dye to a coloured formazan, in cell work by metabolically active cells.

For series [9], the system named is Influenza B virus. The series can be described thus: Antiviral activity against Influenza B virus (B/HK/05/1972) infected in MDCK cells assessed as reduction in host cell viability after 72 hrs by MTS assay. Type of series: functional, cell-based. As to conditions: B/Hong Kong/05/1972, MDCK.
Series [10] is described as follows: Antiviral activity against Influenza A virus (A/HK/7/1987(H3N2)) infected in MDCK cells assessed as reduction in host cell viability after 72 hrs by MTS assay. The class given is functional, cell-based, Influenza A virus (A/Hong Kong/7/1987(H3N2)).
Series [11] has as its system Influenza A virus. The series can be described thus: Antiviral activity against Influenza A virus A/Virginia/ATCC3/2009 infected in MDCK cells assessed as reduction in host cell viability after 72 hrs by MTS assay. As to conditions: A/Virginia/ATCC3/2009, MDCK. The class given is functional, organism-based.
A short description of series [12]: Antiviral activity against Influenza A virus (A/HK/7/1987(H3N2)) infected in MDCK cells assessed as virus-induced cytopathic effect after 72 hrs by microscopy. Type of series: functional, cell-based, Influenza A virus (A/Hong Kong/7/1987(H3N2)). A general note: Protection from cytopathic effect is a common read-out in antiviral testing.
Series [13] has as its system Influenza B virus. The series can be described thus: Antiviral activity against Influenza B virus (B/HK/05/1972) infected in MDCK cells assessed as virus-induced cytopathic effect after 72 hrs by microscopy. The class given is functional, cell-based. As to conditions: B/Hong Kong/05/1972, MDCK.
Series [14] can be described thus: Cytotoxicity against MDCK cells assessed as change in cell morphology after 72 hrs by microscopy. As to conditions: dog. The class given is cell-based, Canis lupus familiaris. In a few lines: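 Uninfected MDCK cells exposed to compound. MCC is the minimal concentration causing minimal alterations in cell morphology, assessed by microscopy.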
In series [15] the test system is Influenza A virus. Nature of the series: Antiviral activity against Influenza A virus A/Virginia/ATCC3/2009 infected in MDCK cells assessed as virus-induced cytopathic effect after 72 hrs by microscopy. The class given is functional, organism-based. The note with it: A/Virginia/ATCC3/2009, MDCK.
Series [16] is described as follows: Cytotoxicity against MDCK cells assessed as reduction in cell viability after 72 hrs by MTS assay. The class given is cell-based, Canis lupus familiaris. As to conditions: dog.
Series [17] relates to Influenza A virus. Nature of the series: Antiviral activity against Influenza A virus (A/PR/8/34(H1N1)) infected in MDCK cells assessed as virus-induced cytopathic effect after 72 hrs by microscopy. The class given is functional, organism-based. The note with it: A/Puerto Rico/8/1934(H1N1).

≈ marks a conversion by molar mass, not a printed value. Some results are limits rather than exact numbers.

For `COc1ccc(CO[C@H]2[C@H](OC)[C@@H](OC)[C@@H](OC)O[C@@H]2COCCOCCOCCOCCOCc2cn([C@H]3C(=O)N[C@@H]4Cc5ccc(c(Cl)c5)Oc5cc6cc(c5O)Oc5ccc(cc5Cl)[C@@H](O[C@@H]5O[C@H](CO)[C@@H](O)[C@H](O)[C@H]5NC(C)=O)[C@@H]5NC(=O)[C@H](NC(=O)[C@@H]6NC(=O)[C@@H](NC4=O)c4cc(O)cc(c4)Oc4cc3ccc4O)c3ccc(O)c(c3)-c3c(O)cc(O)cc3[C@@H](C(=O)O)NC5=O)nn2)cc1`, the MIC with Staphylococcus aureus [1] was determined as 32 µg/mL (≈ 16.1 µM); in the series on Enterococcus faecalis [2], 32 µg/mL (≈ 16.1 µM); against Bacillus spizizenii it was 16 µg/mL (≈ 8.06 µM); in the series with Enterococcus faecalis [3], 32 µg/mL (≈ 16.1 µM); in the series with Staphylococcus aureus [4], 16 µg/mL (≈ 8.06 µM); with Enterococcus faecalis [5], 32 µg/mL (≈ 16.1 µM). The results for the MIC in series [6] and in series [7] were 16 µg/mL (≈ 8.06 µM) and 32 µg/mL (≈ 16.1 µM), respectively.
For the molecule `NC12CC3CC(CC(C3)C1)C2` [AMANTADINE], the EC50 (as a rule, the concentration giving half of the maximal effect) is 111 µM in the series on Influenza A virus [8]; greater than 500 µM with Influenza B virus [9]; 0.5 µM in [10]; greater than 500 µM in the series on Influenza A virus [11]; 0.45 µM in series [12]; greater than 500 µM with Influenza B virus [13]. Further, the EC50 with Influenza A virus [15] is greater than 500 µM. The MCC at 72 h in series [14] was greater than 500 µM. In [16], the CC50 (commonly the concentration that lowers cell viability or growth by half) at 72 h is greater than 500 µM.
In the case of `NC(=O)c1ncn([C@@H]2O[C@H](CO)[C@@H](O)[C@H]2O)n1` [RIBAVIRIN], the EC50 with Influenza A virus [8] came to 21 µM; with Influenza B virus [9], 8.2 µM; in [10], 7.3 µM; in [12] it was 6.8 µM. In addition, the MCC at 72 h in series [14] was no less than 20 µM. Further, in series [16], the CC50 at 72 h was greater than 100 µM.
As for `CC(N)C12CC3CC(CC(C3)C1)C2` (stereo not drawn) [RIMANTADINE], the EC50 in the series on Influenza A virus [8] is 5.3 µM; in the series on Influenza B virus [9], greater than 500 µM; in series [10] it was 0.046 µM; in the series on Influenza A virus [11] it was greater than 500 µM; in series [12] it was 0.051 µM; in the series with Influenza A virus [17] it was 4.6 µM. Moreover, the EC50 in the series with Influenza B virus [13] and with Influenza A virus [15] was greater than 500 µM each time. Also, the MCC at 72 h in series [14] is no less than 500 µM. Also, in series [16], the CC50 at 72 h was greater than 500 µM.
`CC(=O)N[C@H]1[C@H]([C@H](O)[C@H](O)CO)OC(C(=O)O)=C[C@@H]1NC(=N)N` [ZANAMIVIR]: the EC50 with Influenza A virus [8] was found to be 0.5 µM; in the series on Influenza B virus [9] it was 9.4 µM; in series [10], 9 µM; in the series on Influenza A virus [11], 20 µM; in series [12], 8.9 µM; with Influenza A virus [17], 0.47 µM. Moreover, the EC50 in the series with Influenza B virus [13] turned out to be 12 µM; with Influenza A virus [15], 45 µM. The MCC at 72 h in series [14] is greater than 100 µM. Further, in [16], the CC50 at 72 h is greater than 100 µM.
